MrgX1 antag – antagonists of human MrgX1 receptor, primary screen, HEK293 cells, Fluo-4 calcium flux | BAM8-22 antagonism; stronger effect = lower value | B-score at 10 µM | 310,000 tested, 1.3% active | AID 588676, 2011;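 active means calcium-response B-score plate-corrected more than 3 library SD below zero, starting fluorescence within 5 deviations, no agonist response on first addition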;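 further: peak minus trough fluorescence over baseline after final BAM8-22 challenge near maximal dose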
Target sequence (Q96LB2 whole entry, looked up): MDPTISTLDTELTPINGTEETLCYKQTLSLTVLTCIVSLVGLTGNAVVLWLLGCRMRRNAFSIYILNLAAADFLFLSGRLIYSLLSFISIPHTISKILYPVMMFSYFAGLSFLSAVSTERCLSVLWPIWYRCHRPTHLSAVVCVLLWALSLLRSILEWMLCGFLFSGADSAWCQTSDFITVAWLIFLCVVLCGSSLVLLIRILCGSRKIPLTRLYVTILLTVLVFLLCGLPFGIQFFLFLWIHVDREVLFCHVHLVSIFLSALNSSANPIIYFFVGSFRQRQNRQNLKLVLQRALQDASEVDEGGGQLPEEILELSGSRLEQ
RGS4 block – RGS4 inhibitors, primary screen, cell-based, HEK293 M3R inducible RGS4, calcium flux; 310,000 tested, 0.45% active; B-score at 10 µM; Fluo-4 calcium flux; stronger effect = higher value; triggered by carbachol at its EC20; Regulator of G-protein signaling 4 (Homo sapiens), P49798;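 active means B-score, a plate-corrected calcium signal, over three deviations above library mean, with baseline fluorescence within five deviations of library mean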;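 further: RGS4 expression induced by doxycycline in cells with stable M3 receptor; B-score is computed from the integrated fluorescence ratio over baseline after carbachol; higher B-score means a larger calcium signal and so more RGS4 inhibition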
Target sequence (P49798 whole entry, looked up): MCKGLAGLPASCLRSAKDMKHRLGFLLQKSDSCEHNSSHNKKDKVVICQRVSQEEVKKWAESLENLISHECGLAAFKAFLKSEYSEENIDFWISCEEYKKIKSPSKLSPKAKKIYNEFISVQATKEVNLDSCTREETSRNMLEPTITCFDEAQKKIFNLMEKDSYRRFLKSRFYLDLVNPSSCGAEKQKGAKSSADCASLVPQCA
MrgX1 agonist – agonists of human MrgX1 receptor, primary screen, HEK293 cells, Fluo-4 calcium flux; Mas-related G-protein coupled receptor member X1 (Homo sapiens), Q96LB2; Fluo-4 calcium fluorescence, agonist mode; stronger effect = higher value; B-score at 10 µM; 310,000 tested, 0.44% active;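 active means calcium response B-score plate-corrected fluorescence ratio at least 3 library SD, with starting fluorescence B-score inside 5 SD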
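Test system: Stable human MrgX1 HEK293 cell line | Schedule: Overnight plating before 1 h dye loading | Read-out basis: Baseline-normalised fluorescence change ratio, B-scored | Detection: Kinetic calcium dye fluorescence, Fluo-4 NW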
RGS4 pot – RGS4 potentiators or activators, primary screen, cell-based, HEK293 M3R inducible RGS4, calcium flux | carbachol calcium flux Fluo4; stronger effect = lower value | B-score at 10 µM | 310,000 tested, 0.92% active | AID 463111, 2010;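 active means B-score of the integrated calcium signal more than 4 SD below the library mean, with starting fluorescence not abnormally high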;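 further: negative B-score means reduced calcium response which marks RGS4 activation or potentiation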
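Detection: kinetic calcium fluorescence imaging with Fluo4-AM dye, 2 µM / Material: HEK293 cells with stable M3R and inducible RGS4 / Schedule: recording 10 s baseline at 1 Hz, 100 s post-agonist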
MrgX1 allo act – positive allosteric modulators of MrgX1, primary screen, HEK293 cells, Fluo-4 calcium flux; Mas-related G-protein coupled receptor member X1 (Homo sapiens), Q96LB2; B-score at 10 µM; FDSS; stronger effect = higher value; 310,000 tested, 0.63% active;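 active means plate-corrected calcium response at least 3 library SD above typical, normal starting fluorescence, not activating the receptor alone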;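 further: compound read alongside a low EC10 to EC30 dose of BAM8-22 agonist; peak minus trough fluorescence over baseline measured at the second addition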
RGS4 inh valid – enhanced carbachol calcium response, M3R/RGS4 cells, RGS4 inhibitor project, cell-based, validation screen, HEK293 M3R/RGS4, calcium flux; shares compounds with RGS4 block; carbachol calcium Fluo-4 fluorescence; carbachol added at its EC20; 0 = buffer wells, 100 = carbachol control; calcium response, % at 10 µM; 1,700 tested, 65% active;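 active means duplicate-averaged calcium response above the buffer-only control mean plus 5 SD of those controls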;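 further: integrated fluorescence ratio F max minus min over baseline F0; higher response in RGS4-induced cells means RGS4 inhibition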
M3R Ca ctr – carbachol calcium response in non-induced M3R cells, confirmation, counter-screen for RGS4 inhibitor project, cell-based, HEK293 M3R. shares compounds with RGS4 block. carbachol calcium Fluo-4; submaximal (EC20) carbachol stimulus; buffer wells 0%, carbachol control wells 100%. activity (percent), % at 10 µM. 1,900 tested, 20% active. AID 493000, 2010; call rule not given here;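 further: RGS4 induction absent so cells express M3R without RGS4; higher means more calcium signal and flags a non-specific hit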
RGS4 inh ctr2 – second counter-screen for RGS4 inhibitors: non-induced cells without carbachol; calcium response (agonist-mode artifact), % at 10 µM; HEK293 M3R/RGS4 non-induced, Fluo-4 calcium, no carbachol; normalised: buffer wells 0%, carbachol wells 100%; AID 493001; shares compounds with RGS4 block; 1,900 tested, 22% active;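 active means duplicate-averaged calcium rise in uninduced cells above buffer wells' mean plus 5 SD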
An asterisk follows results filed as active; i = inactive; / = no result shown. Only some compounds are listed: those with a hit (about 3.5% of all), similar ones and a draw of the others.

SMILES	MrgX1 antag	RGS4 block	MrgX1 agonist	RGS4 pot	MrgX1 allo act	RGS4 inh valid	M3R Ca ctr	RGS4 inh ctr2
CCC1CCCCN1S(=O)(=O)c1ccc2c(c1)CCN2C(=O)C1CCC1 (centres undefined)	i	i	i	i	i	/	/	/
COc1ccc(C(=O)c2cn[nH]c2-c2cc(Cl)ccc2O)cc1	i	i	i	i	i	/	/	/
N#CC1=C(N2CCCCC2)c2cc3c(n2C1=O)CCCC3	i	i	i	i	i	/	/	/
COc1cc(/C=C/[N+](=O)[O-])ccc1OCc1cccc(C(=O)O)c1	/	71.6*	/	i	/	173.5%*	57.0%*	8.0%*
CC1CCN(c2nc(-c3ccco3)c3c(c2C#N)CC(C)(C)OC3)CC1	i	i	i	i	i	i	i	15.0%*
CN(C)c1ccc(C(C[N+](=O)[O-])c2c(N)n(C)c(=O)n(C)c2=O)c(F)c1C#N (centres undefined)	i	22.1*	31.2*	i	i	62.0%*	i	i
O=C1/C(=C\c2cccc(O)c2)SC(=S)N1Cc1ccccc1	i	i	i	i	i	i	i	i
COC(=O)c1c(NC(=O)CC2SC(N)=NC2=O)sc2c1CCC(C)C2 (centres undefined)	i	i	i	i	i	/	i	i
O=C(COc1ccc(C(=O)c2ccccc2)cc1)NCC(=O)Nc1ccccc1Br	i	i	i	i	i	/	/	/
Cc1cc(N=Cc2c(O)ccc3cc(Br)ccc23)no1	i	9.93*	i	i	i	i	i	23.5%*
O=C(N/N=C\c1c(O)ccc2ccccc12)c1ccc(O)cc1	i	i	i	i	i	/	/	/
c1ccc2c(c1)nc(N1CCCCC1)c1ccccc12	i	7.6*	i	i	i	53.5%*	84.0%*	i
O=C(CSc1nnc(SCc2ccccc2)s1)N/N=C/c1c[nH]c2ccccc12	/	i	/	i	/	i	i	i
FC(F)(F)c1ccc(N=Cc2sc(N3CCOCC3)nc2-c2ccccc2)cc1	i	5.55*	i	i	i	5.5%*	i	i
CCOC(=O)C1CCN(Cc2cc(=O)oc3cc(C)c(Cl)cc23)CC1	i	9.26*	i	i	i	5.0%*	i	i
CCN(CC)c1ccc(/C=N\N2CCN(Cc3ccc(C)cc3)CC2)cc1	i	i	i	i	i	i	i	i
NNc1nc(-c2ccccc2Cl)nc2ccccc12	i	i	i	i	i	/	/	/
COc1cc(/C=C2/S/C(=N/S(=O)(=O)Cc3ccccc3)NC2=O)c([N+](=O)[O-])cc1OC	i	i	i	i	i	i	i	i
CCC(=O)Nc1nc(-c2ccc3c(c2)CC(C)N3S(C)(=O)=O)cs1 (centres undefined)	i	i	i	i	i	/	/	/
CN(C)c1oc(-c2ccccc2[N+](=O)[O-])nc1C#N	i	10.8*	i	i	i	5.0%*	i	i
CCCNC(C)C(=O)Nc1ccccc1C (centres undefined)	i	4.77*	i	i	i	6.5%*	i	i
CCOC(=O)C1CCN(Cc2nc3ccccc3c(=O)n2-c2ccc(F)cc2)CC1	i	5.4*	i	i	i	i	i	i
COc1ccc(C(=O)/C=C/c2ccc(OCc3ccccc3)cc2)cc1CSCC(=O)O	i	i	i	i	i	/	/	/
COc1ccc(-c2nsc3c(N4CCN(C(=O)c5ccco5)CC4)ncnc23)cc1	i	i	i	i	i	i	i	i
CCCn1nc(NS(C)(=O)=O)c2cc3cccc(C)c3nc21	i	i	i	i	i	/	/	/
SMILES	MrgX1 antag	RGS4 block	MrgX1 agonist	RGS4 pot	MrgX1 allo act	RGS4 inh valid	M3R Ca ctr	RGS4 inh ctr2
Cc1ccc2occ(/C=N/NC(N)=S)c(=O)c2c1	i	11*	i	i	i	53.5%*	66.5%*	i
COc1cccc(C2CC(c3c(-c4ccccc4)c4cc(Cl)ccc4[nH]c3=O)=NN2S(C)(=O)=O)c1OC (centres undefined)	i	5.25*	i	i	i	9.0%*	i	80.0%*
CCCCCCCCCCC[C@@H](C[C@@H]1OC(=O)[C@H]1CCCCCC)OC(=O)[C@H](CC(C)C)NC=O	i	i	i	i	i	/	/	/
Cc1cc2oc(=O)cc(CN3CCCCC3)c2cc1O	i	i	i	i	i	/	/	/
Cc1ccc(NC(=O)C2=C(c3ccccc3)S(=O)(=O)CCS2(=O)=O)cc1	i	15*	i	i	i	28.5%*	i	16.5%*
CC(=O)OCCCNc1cc(Sc2nc3ccccc3s2)c2nonc2c1[N+](=O)[O-]	i	4.72*	i	i	i	i	i	113.0%*
COc1ccc(C2CC(c3ccccc3)Nc3nc(NS(C)(=O)=O)nn32)cc1 (centres undefined)	i	i	i	i	i	/	/	/
COc1ccc(OCC(=O)Nc2ccc(N3CCN(C(=O)c4ccccc4)CC3)c(Cl)c2)cc1	i	i	i	i	i	/	/	/
COc1ccc(NC(=O)CC2SC(=NCc3ccccc3OC)NC2=O)cc1 (centres undefined)	i	i	i	i	i	/	i	i
Cc1ccc(CSCc2ccc(C(=O)O)o2)cc1	i	4.98*	i	i	i	i	i	i
CCN1C(=O)CS/C1=N\S(=O)(=O)c1ccc(Cl)cc1	i	i	i	i	i	/	/	/

Source: PubChem
